Results: ChEMBL document CHEMBL1154269, “Isolation and structural elucidation of euryjanicins B-D, proline-containing cycloheptapeptides from the Caribbean marine sponge Prosuberites laughlini” (2009)
Calls of active or inactive are those of the source. The rule behind the calls is not given here. Where a SMILES comes first, the peptide text is derived from it.

How the values were obtained:
[1] = system: Respiratory syncytial virus; experiment: Antiviral activity against RSV A; format: functional, organism-based
[2] = system: Rift Valley fever virus; experiment: Antiviral activity against Rift Valley fever virus; format: functional, organism-based
[3] = system: IGROV-1; experiment: Cytotoxicity against human IGROV1 cells assessed as viable cells at 10 uM after 48 hrs by sulforhodamine B assay; format: functional; details: IGROV-1, 48 h, read-out: Activity
Method in brief: (§1)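 Tested at a single high dose of 10−5 M across the full NCI 60 human cancer cell line panel. Read-out is percent growth of treated cells.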

[4] = system: Human alphaherpesvirus 1; experiment: Antiviral activity against HSV1; format: functional, organism-based
[5] = system: Plasmodium falciparum; experiment: Antimalarial activity against Plasmodium falciparum W2 clone after 48 hrs by fluorescence microplate reader assay; format: functional, organism-based
[6] = system: NCI-H522; experiment: Cytotoxicity against human NCI-H522 cells assessed as cell viability at 10 uM after 48 hrs by sulforhodamine B assay; format: functional; details: NCI-H522, 48 h, read-out: Activity; method in brief: as §1
[7] = system: UO-31; experiment: Cytotoxicity against human UO31 cells assessed as viable cells at 10 uM after 48 hrs by sulforhodamine B assay; format: functional; details: UO-31, 48 h, read-out: Activity; method in brief: as §1
[8] = system: Human alphaherpesvirus 2; experiment: Antiviral activity against HSV2; format: functional, organism-based
[9] = system: Influenza A virus; experiment: Antiviral activity against Influenza A H5N1; format: functional, organism-based
[10] = system: LOX IMVI; experiment: Cytotoxicity against human LOXIMVI cells assessed as viable cells at 10 uM after 48 hrs by sulforhodamine B assay; format: functional; details: read-out: Activity; method in brief: as §1
[11] = system: Mycobacterium tuberculosis; experiment: Antituberculosis activity against Mycobacterium tuberculosis […] by alamar blue assay; format: functional, organism-based
[12] = system: West Nile virus; experiment: Antiviral activity against WNV; format: functional, organism-based
[13] = system: Hepatitis B virus; experiment: Antiviral activity against HBV; format: functional, organism-based
[14] = system: Microglia; experiment: Antiinflammatory activity in LPS-stimulated rat neonatal microglia assessed as inhibition of PMA-stimulated superoxide anion production; format: functional
[15] = system: Influenza B virus; experiment: Antiviral activity against Influenza B; format: functional, organism-based

| Structure (SMILES) | Activity [1] | Activity [2] | viability at 10 µM [3] | Activity [4] | Activity [5] | viability at 10 µM [6] | viability at 10 µM [7] | Activity [8] | Activity [9] | viability at 10 µM [10] | Activity [11] | Activity [12] | Activity [13] | Activity [14] | Activity [15] |
| --- | --- | --- | --- | --- | --- | --- | --- | --- | --- | --- | --- | --- | --- | --- | --- |
| CC[C@H](C)[C@@H]1NC(=O)[C@H]([C@@H](C)CC)NC(=O)[C@H]([C@@H](C)CC)NC(=O)[C@@H]2CCCN2C(=O)[C@H]([C@H](C)O)NC(=O)[C@@H]2CCCN2C(=O)[C@@H]2CCCN2C(=O)[C@H](CC(C)C)NC1=O [DOMINICIN] | inactive | inactive | 100% | inactive | inactive | 100% | 32.8% | inactive | inactive | 100% | inactive | inactive | inactive | inactive | inactive |
| CC[C@@H](C)[C@@H]1NC(=O)[C@@H]2CCCN2C(=O)[C@H](CO)NC(=O)[C@H](Cc2ccccc2)NC(=O)[C@H]([C@H](C)CC)NC(=O)[C@@H]2CCCN2C(=O)[C@H](Cc2ccccc2)NC1=O [EURYJANICIN D] | inactive | inactive | 100% | inactive | inactive | 94.6% | 82.7% | inactive | inactive | 87.6% | inactive | inactive | inactive | inactive | inactive |
| CC(C)[C@@H]1NC(=O)[C@H](Cc2ccccc2)NC(=O)[C@@H]2CCCN2C(=O)[C@H]([C@@H](C)O)NC(=O)[C@H](C)NC(=O)[C@@H]2CCCN2C(=O)[C@@H]2CCCN2C1=O [EURYJANICIN B] (cyclo(ATPFVPP)) | inactive | inactive | 91.3% | inactive | inactive | 83.9% | 76.3% | inactive | inactive | 88.6% | inactive | inactive | inactive | inactive | inactive |
| CC[C@@H](C)[C@@H]1NC(=O)[C@@H]2CCCN2C(=O)[C@H](Cc2ccccc2)NC(=O)[C@H](CC(C)C)NC(=O)[C@@H]2CCCN2C(=O)[C@H]([C@H](C)CC)NC(=O)[C@H](CO)NC1=O [EURYJANICIN C] | inactive | inactive | 100% | inactive | inactive | 95.1% | 83.4% | inactive | inactive | 88% | inactive | inactive | inactive | inactive | inactive |
